Measurements taken from article PMC6571060 (Cancer research, 2019).
“Also recorded” adds a separate entry of the source.

Tests used:
[1] = system: mut-KRas(G12S) A549 xenograft; assay: Antitumor activity, A549 xenograft; type: in vivo, NOD-SCID mice; conditions: 200 mg/kg ip daily for up to 20 days
In short: (§1)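 About 10⁷ log-phase NSCLC cells in 0.2 mL PBS were injected subcutaneously into the flank of female NOD-SCID mice, 10 per group. Daily 200 mg/kg ip dosing began at tumor volumes of 50–150 mm³, for 20 days (A549, H441) or 21 days (H1975). Caliper volumes were taken twice weekly and body weight weekly. P values were computed at end of dosing.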

mut-KRas cells = assay: Cell proliferation in a small group of mut-KRas cells; type: cell-based
In short: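 Cells were exposed to test compound for 72 hr. Growth was then read by XTT cell viability assay.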

[2] = Mouse body weight during treatment; type: in vivo, NOD-SCID mice; conditions: PHT-7.3 treatment, 200 mg/kg ip daily
In short: as §1

[3] = target: T1, Cnk1 and mut-KRas co-localization in HEK293 cells (Homo sapiens, UniProt Q969H4); assay: Confocal microscopy / FLIM of Cnk1-GFP and mut; type: cell-based
T1 sequence (Q969H4 1-720): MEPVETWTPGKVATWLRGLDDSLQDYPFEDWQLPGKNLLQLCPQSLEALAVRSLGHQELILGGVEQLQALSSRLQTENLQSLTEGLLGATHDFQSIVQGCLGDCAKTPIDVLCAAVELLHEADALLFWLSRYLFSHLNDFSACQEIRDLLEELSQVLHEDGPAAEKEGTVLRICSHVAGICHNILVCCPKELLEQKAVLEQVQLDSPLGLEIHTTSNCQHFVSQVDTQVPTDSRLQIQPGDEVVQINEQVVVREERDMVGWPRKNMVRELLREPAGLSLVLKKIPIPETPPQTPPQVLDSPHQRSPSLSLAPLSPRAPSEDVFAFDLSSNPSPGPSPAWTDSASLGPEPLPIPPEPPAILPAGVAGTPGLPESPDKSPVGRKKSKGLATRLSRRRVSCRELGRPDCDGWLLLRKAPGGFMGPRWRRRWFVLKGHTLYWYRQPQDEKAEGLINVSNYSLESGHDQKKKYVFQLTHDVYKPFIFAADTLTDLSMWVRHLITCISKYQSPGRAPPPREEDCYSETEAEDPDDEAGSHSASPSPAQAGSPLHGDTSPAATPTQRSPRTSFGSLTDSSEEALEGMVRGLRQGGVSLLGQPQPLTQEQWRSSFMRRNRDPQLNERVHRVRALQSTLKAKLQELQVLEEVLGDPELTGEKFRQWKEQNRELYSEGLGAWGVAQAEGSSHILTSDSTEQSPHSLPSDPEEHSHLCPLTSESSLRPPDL
In short: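 HEK293 cells co-expressed Cnk1-GFP and mut(G12D)-KRas-RFP and were incubated 1 hr with 50 μM test compound. Confocal laser scanning microscopy assessed membrane co-localization. FLIM average fluorescence lifetime was taken from co-localization images, with lifetime shortening from FRET indicating direct Cnk1–KRas interaction.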

[4] = Pharmacokinetics in mice after intraperitoneal administration; type: in vivo; conditions: 10 mg/kg
wt-KRas NSCLC cells = assay: 3D growth inhibition; type: cell-based
In short: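 NSCLC lines were tested for mycoplasma and authenticated before study and every 2 months in culture. Anchorage-independent growth was measured in soft agarose using a modified 96-well method, with test compound present. IC50 values were derived for 3D growth inhibition.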

[5] = system: wt-KRas H1975 NSCLC xenograft; assay: Antitumor activity, H1975 xenograft; type: in vivo, NOD-SCID mice; conditions: 200 mg/kg ip daily for 21 days
In short: as §1

[6] = system: mut-KRasG12V H441 xenograft; assay: Antitumor activity, H441 xenograft; type: in vivo, NOD-SCID mice; conditions: 200 mg/kg ip daily for up to 20 days
In short: as §1

wt-KRas NSCLC cell lines = assay: 2D growth on plastic of NSCLC cell line panel; type: cell-based; conditions: 72 hr
Cell migration = assay: Cell migration; type: cell-based
PH domain of Cnk1 [7] = target: T2, PH domain of Cnk1 (Homo sapiens, UniProt Q969H4); assay: SPR binding to the Gst-tagged PH domain of Cnk1; conditions: read-out: Cnk1 binding Kd, SPR spectroscopy
T2 sequence (Q969H4 403-502 limits assumed): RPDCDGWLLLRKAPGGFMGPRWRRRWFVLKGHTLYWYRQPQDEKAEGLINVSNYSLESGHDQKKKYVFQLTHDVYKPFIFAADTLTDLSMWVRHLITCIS
In short: (§2)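 The Cnk1 PH domain was expressed with an N-terminal glutathione S-transferase fusion and captured on a CM5 chip with a Gst capture kit. Compound binding or PtdIns(3,4,5)P₃ displacement was run by SPR on a Biacore T200.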

mut-KRas NSCLC cells = assay: 3D growth inhibition; type: cell-based; conditions: read-out: Growth inhibition IC50 mut-Ras; mean IC50, 3D growth; H2122, Calu1, H2009, H441, H358, H1573, H23, H1373, A549, H1944, H647
PH domain of Cnk1 [8] = target: T2, PH domain of Cnk1; assay: SPR displacement of PtdIns; type: binding; conditions: 50 μM
In short: as §2

[9] = system: p-Egfr, activated RalB and Rho in A549 NSCLC tumor xenografts; assay: Western blot / GTP activation of downstream signaling in A549 tumor xenografts; type: in vivo, mice; conditions: 200 mg/kg ip
In short: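 A549 xenograft tumors were sampled at 4 and 24 hr after a single 200 mg/kg ip dose, and 4 hr after the last dose of 6 days' daily dosing, 4 mice per time point. Blots probed phospho-Egfr Tyr1068 and other signaling proteins. RalA/B, Rho and total Ras GTP were measured by activation kits.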

RalB and Rho activation = assay: Western blot / GTP activation of downstream K-Ras signaling in mut-KRAS cells; type: cell-based; conditions: panel of mut-KRAS cells, 24 hr
In short: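 Mut-KRas NSCLC cells were exposed 24 hr to 25 μM test compound; A549 received a concentration range. Western blots used rabbit monoclonal phospho- and total-protein antibodies. RalA, RalB, Rho and Ras GTP levels were measured with activation kits per manufacturer instructions.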

[10] = system: PH domains of Pdpk1, Btk, Akt1, and Plekha7; assay: SPR binding selectivity against other PH domains

With `Cc1ccc(-c2csc(Cn3nc(CC4OCCCO4)c4ccccc4c3=O)n2)cc1` [PHT-7.3] the “Antitumor activity, A549 xenograft” value [1] was “cytostatic antitumor activity”, the “Cell proliferation, small group of mut-KRas cells” value (mut-KRas cells) was “inhibit cell proliferation” and the Body weight [2] was “no loss of body weight”. The “Binding of Cnk1 to mut-KRAS by FLIM lifetime” value ([3]; FLIM lifetime plots, compound-treated cells) was “inhibited the binding of Cnk1 to mut-KRAS; also recorded: inhibited Cnk1 interaction with mut-KRAS”, the “Co-localization of Cnk1 and mut-KRas at the cell plasma membrane” value ([3]; confocal microscopy, HEK293 cells, 50 μM, 1 hr) was “blocked the co-localization” and the “Pharmacokinetics Cl” value [4] was 133 mL·min/kg. For the same compound, the “Pharmacokinetics t½β” value [4] was 260 min, the IC50 (wt-KRas NSCLC cells; read-out: Growth inhibition IC50 wt-KRas, mean IC50, 3D growth, H266, H1299, H1975, H3255, H1437, H2023) was 69 µM and the “3D anchorage independent growth of wt-KRas cells” value (wt-KRas NSCLC cells; soft agarose, except H1437 and H2023) was “still not inhibited”. The “Antitumor activity, H1975 xenograft” value [5] was “not in the wt-KRas H1975 NSCLC xenograft”, the “Antitumor activity, H441 xenograft” value [6] was “cytostatic antitumor activity” and the “2D growth of wt-KRas NSCLC cell lines” value (wt-KRas NSCLC cell lines) was “not inhibited except for two lines H1437 and H2023”. For the same compound, the Cell migration (Cell migration) was “inhibited”, the Kd (PH domain of Cnk1 [7]) was 4.7 µM and the IC50 (mut-KRas NSCLC cells) was 19 µM. For the same compound, the “Displacement of PtdIns(3,4,5)P3 binding to the PH domain of Cnk1” value (PH domain of Cnk1 [8]) was “displaced; also recorded: displacement of PtdIns([3],[4],[5])P3 binding”, the “Activated RalB and Rho signaling in tumor xenografts” value [9] was “down-regulation of activated RalB and Rho signaling” and the “p-Egfr level in tumor xenografts” value [9] was “increased levels of p-Egfr”. For the same compound, the “RalB and Rho activation in mut-KRAS cells” value (RalB and Rho activation) was “decreased RalB and Rho activation” and the “Binding to PH domain of Cnk1 compared to PH domains of Pdpk1, Btk, Akt1, and Plekha7” value [10] was “selective binding”.
